Measurements taken from ChEMBL document CHEMBL1629684, “Effects of ravuconazole treatment on parasite load and immune response in dogs experimentally infected with Trypanosoma cruzi” (Antimicrob Agents Chemother, 2010).
Calls of active or inactive are those of the source.

Assays:
Trypanosoma cruzi [1] = assay: Antitrypanosomal activity against Trypanosoma cruzi Berenice-78 infected in mongrel dog assessed as reduction in parasite-induced intrafascicular collagen deposition in right atrium at 12 mg/kg, po BID after 180 days […]; assay type: functional, organism-based; set-up: dose 12 mg/kg; details: Cardiac atrium
Trypanosoma cruzi [2] = assay: Antimicrobial activity against Trypanosoma cruzi Berenice-78 infected in mongrel dog assessed as parasite level in blood of dog at 12 mg/kg, po BID started 12 to 22 days postinfection measured after 30 days by PCR analysis; assay type: functional
Summary of the method: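 Mongrel dogs (4 months old, five per group) were inoculated with 2.0 × 10^3 Berenice-78 bloodstream trypomastigotes/kg and dosed orally at 12 mg/kg q12h for 90 days, beginning 12–22 days postinfection once parasitemia appeared. Blood was sampled 1 month after treatment. PCR used 2 μl blood DNA, 35 cycles with annealing at 30°C then 40°C, and polyacrylamide gel with silver staining.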

[3] = Half life in mouse; assay type: ADME, organism-based; details: in vivo
Canis familiaris [4] = assay: Toxicity in mongrel dog infected with Trypanosoma cruzi Berenice-78 assessed as weight loss at 12 mg/kg, po BID for 90 days started 12 to 22 days postinfection measured after 6 months; assay type: organism-based, Canis lupus familiaris; set-up: dose 12 mg/kg, route oral; details: in vivo, 4383 h
Summary of the method: (§1)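 Body weight gain, in kg, was recorded for infected dogs 1 day and 6 months after the end of oral b.i.d. treatment. Treated animals were compared with infected untreated and noninfected control groups.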

Trypanosoma cruzi [5] = assay: Antitrypanosomal activity against Trypanosoma cruzi Y infected in mongrel dog assessed as reduction in parasite-induced intrafascicular collagen deposition at 7 mg/kg, po BID after 180 days […]; assay type: functional, organism-based; set-up: dose 7 mg/kg
Trypanosoma cruzi [6] = assay: Antimicrobial activity against Trypanosoma cruzi Berenice-78 infected in mongrel dog assessed as survival of dog at 7 mg/kg, po BID started 12 to 22 days postinfection measured after 1 day; assay type: functional
Summary of the method: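 Four-month-old mongrel dogs (five per group) received 2.0 × 10^3 Y or Berenice-78 bloodstream trypomastigotes/kg. Oral dosing began 12–22 days postinfection, when parasitemia was detected by fresh blood examination: 12 mg/kg q12h for 90 days, or 7 mg/kg q12h for 60 days. Ear-vein blood was checked from day 10. Mortality was expressed as the cumulative percentage of dead animals.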

[7] = Half life in po dosed human; assay type: ADME, organism-based; details: in vivo
Trypanosoma cruzi [8] = assay: Antimicrobial activity against Trypanosoma cruzi Berenice-78 infected in mongrel dog assessed as suppression of microbial proliferation at 7 mg/kg, po BID started 12 to 22 days postinfection measured after 1 day; assay type: functional, organism-based; set-up: dose 7 mg/kg
Summary of the method: (§2)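 Mongrel dogs, 4 months old, dewormed and vaccinated, were inoculated with 2.0 × 10^3 bloodstream trypomastigotes/kg. Oral b.i.d. (q12h) dosing began 12 to 22 days postinfection, once parasitemia appeared. Dosing ran 90 days at 12 mg/kg and 60 days at 7 mg/kg, with 5 dogs per group. Parasitemia was read by fresh-blood examination of marginal ear vein blood from day 10 of infection until parasites were undetectable.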

Canis familiaris [9] = assay: Immunostimulatory activity in mongrel dog infected with Trypanosoma cruzi Berenice-78 assessed as reduction in INFgamma production in right atrium at 12 mg/kg, po BID after 180 days by semiquantitative RT-PCR; assay type: functional, organism-based; set-up: dose 12 mg/kg; details: Canis lupus familiaris, Cardiac atrium
Summary of the method: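 Dogs were euthanized 6 months after the end of treatment. RNA was extracted from the right atrium with acid guanidinium thiocyanate-phenol-chloroform. One microgram was DNase treated and reverse transcribed with oligo(dT) for 1 h at 42°C. IFN-γ or IL-10 cDNA was amplified with 1.5 mM MgCl2: 94°C 5 min, n cycles of 94/57/72°C, final extension 72°C 6 min. Expression was scored semiquantitatively against infected untreated and noninfected dogs.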

Trypanosoma cruzi [10] = assay: Antimicrobial activity against Trypanosoma cruzi Y infected in mongrel dog assessed as parasite level in blood of dog at 7 mg/kg, po BID started 12 to 22 days postinfection measured after 30 days by PCR analysis; assay type: functional
Summary of the method: (§3)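 Blood PCR for T. cruzi on treated dogs (n = 5 per group) at 1 and 6 months posttreatment. Each reaction took 2 μl blood DNA template in Tris-HCl pH 9.0, 75 mM KCl, 3.5 mM MgCl2 and 0.2 mM dNTPs. Cycling was 95°C 5 min, then 2 cycles annealing at 30°C, 33 cycles at 40°C, and 72°C 5 min. Products were run on 6% polyacrylamide and silver stained. Reported as rate of positive animals.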

Canis familiaris [11] = assay: Immunostimulatory activity in mongrel dog infected with Trypanosoma cruzi Berenice-78 assessed as production of antibody IgG at 12 mg/kg, po BID for 90 days measured up to 30 days by ELISA; assay type: functional, organism-based; set-up: dose 12 mg/kg; details: Canis lupus familiaris
Summary of the method: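 Serum was taken before inoculation and then monthly until 6 months posttreatment, and stored at −80°C. ELISA plates were coated with alkaline extract of Y-strain parasites grown to exponential phase in LIT medium. Bound total IgG or IgG2 was detected with peroxidase-labeled anti-dog conjugates and read at 490 nm. Cutoff was the mean absorbance of 10 uninfected dogs plus 2 SD.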

Canis familiaris [12] = assay: Toxicity in mongrel dog infected with Trypanosoma cruzi Y assessed as weight loss at 12 mg/kg, po BID for 90 days started 12 to 22 days postinfection measured after 6 months; assay type: organism-based, Canis lupus familiaris; set-up: dose 12 mg/kg, route oral; details: in vivo, 4383 h; summary of the method: as §1
Trypanosoma cruzi [13] = assay: Antimicrobial activity against Trypanosoma cruzi Y infected in mongrel dog assessed as parasite level in blood of dog at 12 mg/kg, po BID started 12 to 22 days postinfection measured after 30 days by PCR analysis; assay type: functional; summary of the method: as §3
Canis familiaris [14] = assay: Toxicity in mongrel dog infected with Trypanosoma cruzi Berenice-78 assessed as weight loss at 7 mg/kg, po BID for 90 days started 12 to 22 days postinfection measured after 6 months; assay type: organism-based, Canis lupus familiaris; set-up: dose 7 mg/kg, route oral; details: in vivo, 4383 h; summary of the method: as §1
Trypanosoma cruzi [15] = assay: Antimicrobial activity against Trypanosoma cruzi Y infected in mongrel dog assessed as suppression of microbial proliferation at 7 mg/kg, po BID started 12 to 22 days postinfection measured after 1 day; assay type: functional, organism-based; set-up: dose 7 mg/kg; summary of the method: as §2

C[C@@H](c1nc(-c2ccc(C#N)cc2)cs1)[C@](O)(Cn1cncn1)c1ccc(F)cc1F [RAVUCONAZOLE]
Activity (Trypanosoma cruzi [1]): Active
Activity (Trypanosoma cruzi [2]): 100%
half-life [3]: 4.5 h
Activity (Canis familiaris [4]): Non-toxic
Activity (Trypanosoma cruzi [5]): Active
Activity (Trypanosoma cruzi [6]): 100%
half-life [7]: ≥ 120 h
Activity (Trypanosoma cruzi [8]): Non-toxic
Activity (Canis familiaris [9]): Active
Activity (Trypanosoma cruzi [10]): 40%
Activity (Canis familiaris [11]): Active
Activity (Canis familiaris [12]): Non-toxic
Activity (Trypanosoma cruzi [13]): 80%
Activity (Canis familiaris [14]): Non-toxic
Activity (Trypanosoma cruzi [15]): Non-toxic
